Screening data deposited in PubChem by SRMLSC.
Lung fibro prol: blocks proliferation of human lung fibroblasts. LL 47 human lung fibroblast viability, ATP luminescence; hits give low values. viability, % at 10 µM. actives 1.1% (n = 85,000). AID 719;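 active means viability at or below 50% in the single dose screen; inactive means viability above 50%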;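 further: compound exposure lasted 72 h before the ATP readout; 100% = median luminescence of untreated cell-only wells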
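Assay system: human lung fibroblast line LL 47, low passage. Input: 1,150 fibroblasts seeded per well. Times: overnight cell rest, 72 h compound treatment at 37 °C. Evaluation: % viability of median cell-only signal. Technique: luminescent ATP detection, CellTiter-Glo. Control set: cell-only wells, no compound.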
HCT116 PTEN-null: PTEN-deleted cell growth suppression | actives 1.2% (n = 140,000) | viability, % at 10 µM | HCT116 PTEN-null viability, CellTiter-Glo, 60 h; hits give low values;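 active means viability at or below a set limit, 4 SD under the median of all tested compounds, cut at about 3.7% in these data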;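 further: PTEN knockout HCT116 line with beta catenin targeted HCT116 as companion control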
H69AR inhibit: blocks growth of human H69AR lung tumor cells | H69AR lung tumor viability, ATP luminescence, 72 h; hits give low values | viability, % at 10 µM | actives 6% (n = 85,000) | AID 598;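 active means viability at or below 40%; inactive means viability above 40%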;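 further: multidrug resistant small cell line overexpressing MRP-1 efflux transporter; 100% = mean luminescence of untreated control wells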
HCT116 bCat-KO: beta-catenin-lacking colon tumor cell growth suppression; HCT116 beta-catenin knockout viability, CellTiter-Glo, 60 h; hits give low values; viability, % at 10 µM; actives 1.5% (n = 140,000);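 active means viability at or under a set limit, the compound median less 4 SD, cut at about 6% in these data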;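 further: 0% = Hyamine 1622 control at 20 µM and 100% = untreated cell control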
HUVEC inhibit: human endothelial cell proliferation inhibition; actives 1.1% (n = 86,000); HUVEC proliferation, CellTiter-Glo luminescence, 72 h; hits give low values; viability, % at 10 µM (by protocol);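 active means viability at or below 30%; inactive means viability above 30%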;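 further: 100% = median luminescence of DMSO-only cell control wells on each plate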
* marks the source's active call; other numbers are inactive results; nt = not tested or not shown. Shown is part of a subset that was picked to be rich in hits.

SMILES | Lung fibro prol | HCT116 PTEN-null | H69AR inhibit | HCT116 bCat-KO | HUVEC inhibit
CC(=O)Nc1ccc(NC(=O)COC(=O)c2c(C)nn(-c3ccccc3)c2C)cc1 | nt | 96 | nt | 89 | nt
CN1C(=O)N(C)C2(c3ccccc3)Nn3c(s/c(=C/c4ccccc4)c3=O)=NC12c1ccccc1 (stereo not drawn) | 91 | 74 | 38* | 65 | 103
c1ccc(-c2nnc3sc(-c4csc5c4CCCC5)nn23)cc1 | 100 | 60 | 31* | 62 | 76
CCOC(=O)c1nc2ccccc2nc1C | nt | 104 | nt | 91 | nt
CCOC(=O)c1cc(C#N)c(SCC(=O)c2cc(C#N)c(SC)nc2C)nc1C | nt | nt | 12* | nt | 63
COc1ccccc1OCC(O)Cn1c(=N)n(Cc2ccccc2)c2ccccc21 (stereo not drawn) | 60 | 8 | 51 | 5.2* | 36
Cc1ccc(NC2=C(Cl)C(=O)OC2OC(=O)c2ccco2)cc1 (stereo not drawn) | 92 | 91 | 33* | 86 | 65
Cc1c(C(=O)N/N=C/c2ccc(-c3ccccc3[N+](=O)[O-])o2)sc(N)c1C#N | nt | 100 | nt | 99 | nt
Cc1ccc(CNC(=O)CCSCCC(=O)NCc2ccc(C)cc2)cc1 | 100 | 103 | 101 | 95 | 92
CC1Cc2ccccc2N1C(=O)CSc1nc(-c2ccco2)cc(C(F)(F)F)n1 (stereo not drawn) | 99 | 93 | 59 | 88 | 89
COc1nc(N)nc(CC(=O)C2CC2)n1 | 100 | 105 | 89 | 100 | 97
Cc1ccc(NC(=S)N2CCC(c3nc4ccccc4s3)CC2)cc1 | nt | 85 | nt | 91 | nt
Cc1cc(C)nc(SCC(=O)N/N=C\C(Br)=C\c2ccccc2)n1 | nt | 66 | nt | 62 | nt
COc1ccc2cc(CN(CCCN3CCOCC3)Cc3nnnn3C3CCCCC3)c(=O)[nH]c2c1 | 95 | 96 | 91 | 103 | 101
CCOc1ccc(Br)cc1S(=O)(=O)Nc1nc(CN2CCOCC2)nc2sc(C)c(C)c12 | 98 | 91 | 34* | 98 | 84
O=C(NNC1=C(C(=O)C(F)(F)F)CCC1)c1ccccc1O | 62 | 82 | 30* | 74 | 6.8*
CCOc1ccc(N2CCn3c2nc2c3c(=O)n(CCc3ccccc3)c(=O)n2C)cc1 | 108 | nt | 15* | nt | 100
CCOc1ccc(/C(O)=C2/C(=O)C(=O)N(CCN(CC)CC)C2c2ccco2)cc1 (stereo not drawn) | 100 | 95 | 107 | 94 | 106
CCOC(=O)c1c(NC2OC(=O)c3c2ccc(OC)c3OC)sc(C(=O)OC(C)(C)C)c1C (stereo not drawn) | nt | 98 | nt | 94 | nt
Cc1ccc(S(=O)(=O)c2cc3c(=O)n4ccccc4nc3n(Cc3ccco3)c2=N)cc1C | 73 | 62 | 7.8* | 70 | 87
CCc1ccccc1NC(=O)CSc1nc2n[nH]c(C)c2c(=N)n1-c1cccc(OC)c1 | 87 | 65 | 60 | 63 | 82
CCNc1ccc2noc3c2c1C(=O)c1ccccc1-3 | 87 | 46 | 18* | 33 | 69
CC(C)(C)NC(=O)CN(C(=O)Cn1nnc(-c2ccc(Cl)cc2)n1)C1CCN(Cc2ccccc2)CC1 | 91 | 28 | 46 | 1.6* | 30
O=C(CCN1CCOCC1)c1ccc2c(c1)OCCO2 | 95 | 34 | 3.3* | 14 | 95
O=C(/C=C/c1ccc(F)cc1)c1ccccc1Br | nt | 2.2* | nt | 2.6* | nt
SMILES | Lung fibro prol | HCT116 PTEN-null | H69AR inhibit | HCT116 bCat-KO | HUVEC inhibit
N#Cc1c(NC(=O)CSc2nc(N)cc(=O)[nH]2)sc2c1CCCCCC2 | 88 | 77 | 79 | 60 | 95
COc1ccccc1CNC(=O)C1CCN(Cc2nc(-c3ccc(Cl)cc3)oc2C)CC1 | 103 | nt | 66 | nt | 42
CCOC(=O)c1ccc(NC(=O)CCc2ccc(CC)o2)cc1 | 109 | 96 | 82 | 95 | 93
N#Cc1c(N2CCCC(O)C2)nc(N)c2c(N)nc3c(c12)CC(=O)N3C12CC3CC(CC(C3)C1)C2 (stereo not drawn) | 65 | 18 | 3.3* | 13 | 16*
COc1ccc(/C=N/NC(=O)Nc2cccc3nsnc23)cc1 | nt | 77 | nt | 76 | nt
N=c1c(C(=O)NCc2ccco2)cc2c(=O)n3ccccc3nc2n1Cc1ccc(Cl)cc1 | 61 | 11 | 26* | 13 | 70
Cc1cc(C)c2oc(-c3ccc(C)c(NC(=S)NC(=O)c4cccs4)c3)nc2c1 | nt | 2.7* | nt | 3.8* | nt
COc1ccc(NC(=O)c2ccc3snnc3c2)cc1 | 103 | 90 | 92 | 82 | 98
Cc1noc2ncnc(Sc3ccc(Cl)cc3)c12 | 57 | 83 | 1.8* | 83 | 47
O=C(Nc1ncnc2sc3c(c12)CCC3)c1ccco1 | 88 | 97 | 89 | 100 | 92
O=C(O)c1cccc2cccnc12 | 97 | 102 | 92 | 94 | 112
Cc1cccc(NC(=S)N/N=C/c2ccc([N+](=O)[O-])s2)c1 | nt | 0.8* | nt | 1.0* | nt
COc1ccc(CNC(=O)c2cc3c(=O)n4ccccc4nc3n(Cc3cccnc3)c2=N)cc1 | 91 | 76 | 27* | 81 | 88
COc1ccc2c(c1)CCc1sc(NC(=O)c3ccco3)nc1-2 | 117 | 92 | 77 | 86 | 98
CCCOc1ccccc1NC(=O)/C=C/C(N)=O | 60 | 106 | 2.1* | 101 | 86
Cc1c(C(=O)Nc2ccc(F)cc2)oc2ccc(S(=O)(=O)N3CC(C)CC(C)C3)cc12 (stereo not drawn) | 61 | 9 | 12* | 2.1* | 51
N#Cc1cc2c(nc1SCC(=O)Nc1sc3c(c1C#N)CCC3)CCCCC2 | 86 | 75 | 20* | 84 | 79
COc1ccc(/C(O)=C2\C(=O)C(=O)N(c3cc(C)on3)C2c2cccc(OC)c2OC)cc1C (stereo not drawn) | 96 | 101 | 74 | 99 | 88
CCOc1ccc(N2C(=O)/C(=C/c3cc(OC)c(OC)c(OC)c3)N(CC(=O)OC)C2=S)cc1 | 95 | 14 | 25* | 15 | 62
CC(=O)N(C)c1ccc(OCC(O)Cn2c3ccc(Cl)cc3c3cc(Cl)ccc32)cc1 (stereo not drawn) | nt | 1.8* | nt | 2.8* | nt
Nc1nc(NC(=O)c2cccc(S(=O)(=O)N3CCCCCC3)c2)nc(-c2ccccc2)n1 | 25* | 89 | 5.3* | 107 | 63
C/C(Cl)=C\Cn1c(N2CCCC2)nc2c1c(=O)[nH]c(=O)n2C | 92 | 95 | 70 | 105 | 96
COc1ccc(-c2nn(-c3ccccc3)cc2C(=O)Nc2nccs2)cc1 | 103 | 60 | 23* | 72 | 75
Cc1nc2ccccc2n1-c1nc(-c2ccco2)cc(C(F)(F)F)n1 | nt | 2.7* | nt | 3.1* | nt
Cc1csc(NC(=O)c2c(O)c3cccc4c3n(c2=O)CCC4)n1 | 96 | nt | 36* | nt | 128
CN1CCN(c2cc3c(c4c2[nH]c2ccccc24)C(=O)CC(C)(C)C3)CC1 | 19* | 1.8* | 0.9* | 1.4* | 3.3*
CC(C)C(=O)NC(C)C(c1cccs1)N1CCOCC1 (stereo not drawn) | 101 | 103 | 97 | 99 | 94
